Source: ChEMBL document CHEMBL3414442, “Synthesis and biological evaluation of 2,4-diaminopyrimidines as selective Aurora A kinase inhibitors” (Eur J Med Chem, 2015)
Calls of active or inactive are those of the source. The calls are words filed in the database; no cut-off is given here.

What was measured:
[1] = tested on: HeLa; assay: Cytotoxicity against human HeLa cells after 48 hrs by MTT assay; format: functional, cell-based
In short: (§1)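 Cells were grown at 37 °C in 5% CO2, plated and left to attach for 4–6 h, then exposed to five concentrations (dissolved in saline) in quadruplicate wells for 48 h. MTT was added for 4 h, formazan was dissolved in DMSO, and A490 was read. IC50 was taken from a log plot of percent of control versus concentration, as the mean of three independent experiments.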

[2] = tested on: HeLa; assay: Selectivity index, ratio of IC50 for Aurora B in human HeLa cells to IC50 for Aurora A in human HeLa cells; format: cell-based
[3] = biological target: T1, Aurora kinase B (Homo sapiens, UniProt Q96GD4); assay: Inhibition of Aurora B in human HeLa cells after 12 hrs by Western blot method; format: cell-based
In short: (§2)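 HeLa cells were treated for 12 h at 10, 25 or 50 nM. They were washed in PBS and lysed in Tris-HCl pH 7.5 buffer with EDTA, NaCl, PMSF and 1% SDS, then boiled for 10 min. Proteins were separated, blotted onto nitrocellulose and probed with antibodies against Aurora A or Aurora B.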

[4] = Cytotoxicity against human HCT8 cells after 48 hrs by MTT assay; format: functional, cell-based; conditions: HCT-8, 48 h; in short: as §1
[5] = biological target: T1, Aurora kinase B; assay: Inhibition of Aurora B in human HeLa cells after 12 hrs by ELISA method; format: cell-based
[6] = tested on: HepG2; assay: Cytotoxicity against human HepG2 cells after 48 hrs by MTT assay; format: functional, cell-based; conditions: HepG2, 48 h; in short: as §1
[7] = tested on: A549; assay: Cytotoxicity against human A549 cells after 48 hrs by MTT assay; format: functional, cell-based; conditions: A549, 48 h; in short: as §1
[8] = biological target: T2, Aurora kinase A (Homo sapiens) (UniProt O14965); assay: Inhibition of Aurora A in human HeLa cells after 12 hrs by Western blot method; format: cell-based; in short: as §2
T2 sequence (whole entry): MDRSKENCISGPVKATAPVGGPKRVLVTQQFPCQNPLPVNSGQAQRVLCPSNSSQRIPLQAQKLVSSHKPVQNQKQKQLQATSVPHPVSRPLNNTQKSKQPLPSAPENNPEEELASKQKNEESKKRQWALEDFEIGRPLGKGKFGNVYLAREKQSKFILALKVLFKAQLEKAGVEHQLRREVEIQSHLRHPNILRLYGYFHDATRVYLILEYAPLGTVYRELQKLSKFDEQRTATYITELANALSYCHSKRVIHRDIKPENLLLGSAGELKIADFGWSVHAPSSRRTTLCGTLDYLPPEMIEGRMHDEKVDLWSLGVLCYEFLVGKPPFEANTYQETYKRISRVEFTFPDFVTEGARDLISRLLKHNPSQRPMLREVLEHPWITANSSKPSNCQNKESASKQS

[9] = biological target: T3, Aurora kinase A (Homo sapiens, UniProt O14965); assay: Inhibition of Aurora A in human HeLa cells after 12 hrs by ELISA method; format: cell-based
T3 sequence (O14965 whole entry): T2 sequence (whole entry)

[10] = tested on: HeLa; assay: Induction of cell cycle arrest in human HeLa cells assessed as accumulation at G1 phase at 5 uM after 12 hrs by propidium iodide staining based flow cytometry (reference value: 73%); format: functional
[11] = tested on: HeLa; assay: Induction of cell cycle arrest in human HeLa cells assessed as accumulation at G2/M phase at 2 uM after 12 hrs by propidium iodide staining based flow cytometry (reference value: 10.2%); format: functional
[12] = tested on: HeLa; assay: Induction of cell cycle arrest in human HeLa cells assessed as accumulation at G2/M phase after 12 hrs by propidium iodide staining based flow cytometry; format: functional
[13] = tested on: HeLa; assay: Increase in cyclin B1 protein expression in human HeLa cells at 500 nM by Western blot method; format: functional, cell-based
In short: (§3)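 Lysates were boiled for 10 min and centrifuged. Proteins were separated, transferred to nitrocellulose, probed for cyclin B1 with antibodies and developed.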

[14] = tested on: HeLa; assay: Induction of cell cycle arrest in human HeLa cells assessed as accumulation at G2/M phase at 5 uM after 12 hrs by propidium iodide staining based flow cytometry (reference value: 10.2%); format: functional
[15] = tested on: HeLa; assay: Induction of cell cycle arrest in human HeLa cells assessed as accumulation at S phase at 2 uM after 12 hrs by propidium iodide staining based flow cytometry (reference value: 16.6%); format: functional
[16] = biological target: T1, Aurora kinase B; assay: Inhibition of Aurora B in human HeLa cells at; format: cell-based
[17] = biological target: T2, Aurora kinase A (Homo sapiens); assay: Inhibition of Aurora A in human HeLa cells at >10 nM after 12 hrs by ELISA method; format: cell-based
In short: (§4)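 HeLa cells were treated for 12 h. A sandwich ELISA used plates coated with anti-human Aurora A or B antibody and an HRP-labelled detection antibody. TMB substrate was added, the reaction was stopped with sulphuric acid, and absorbance was read at 450 nm.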

[18] = tested on: HeLa; assay: Induction of cell cycle arrest in human HeLa cells assessed as accumulation at S phase at 5 uM after 12 hrs by propidium iodide staining based flow cytometry (reference value: 16.6%); format: functional
[19] = tested on: HeLa; assay: Increase in cyclin B1 protein expression in human HeLa cells at 100 nM by Western blot method; format: functional, cell-based; in short: as §3
[20] = tested on: HeLa; assay: Induction of cell cycle arrest in human HeLa cells assessed as accumulation at G1 phase at 2 uM after 12 hrs by propidium iodide staining based flow cytometry (reference value: 73%); format: functional
[21] = biological target: T1, Aurora kinase B; assay: Inhibition of Aurora B in human HeLa cells at >10 nM after 12 hrs by ELISA method; format: cell-based; in short: as §4
[22] = biological target: T2, Aurora kinase A (Homo sapiens); assay: Inhibition of Aurora A in human HeLa cells at; format: cell-based

T1 sequence (Q96GD4 whole entry): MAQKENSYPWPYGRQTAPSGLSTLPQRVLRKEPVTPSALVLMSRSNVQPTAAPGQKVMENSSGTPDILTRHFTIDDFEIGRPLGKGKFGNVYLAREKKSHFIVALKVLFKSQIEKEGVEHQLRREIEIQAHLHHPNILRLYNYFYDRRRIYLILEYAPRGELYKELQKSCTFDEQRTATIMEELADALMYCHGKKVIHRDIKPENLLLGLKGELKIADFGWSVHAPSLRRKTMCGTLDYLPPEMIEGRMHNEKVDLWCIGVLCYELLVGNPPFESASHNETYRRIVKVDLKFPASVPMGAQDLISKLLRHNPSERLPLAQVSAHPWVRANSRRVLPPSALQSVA

Row | Compound | IC50 [1] [µM] | IC50 [4] [µM] | IC50 [6] [µM] | IC50 [7] [µM] | also measured
1 | COc1cc(C(=O)NC2CCN(C)CC2)ccc1Nc1ncc(F)c(NC2CCCC2)n1 | 2.2 | 2.1 | 4.5 | 2.1 | Ratio IC50 [2]: 9; inhibition [3]: Dose-dependent effect; IC50 [5]: 395 nM; inhibition [8]: Dose-dependent effect; IC50 [9]: 43 nM
2 | CCCNc1nc(Nc2ccc(N3CCN(C)CC3)cc2)ncc1F | 14.2 | 50 | 35 | 5.1 | –
3 | Cc1cc(Nc2cc(N3CCN(C)CC3)nc(Sc3ccc(NC(=O)C4CC4)cc3)n2)n[nH]1 [TOZASERTIB] | 27.3 | 44.6 | 63.4 | 19.4 | –
4 | CN1CCC(NC(=O)c2ccc(Nc3ncc([N+](=O)[O-])c(NC4CCCC4)n3)cc2)CC1 | 21.7 | 15.6 | 5.8 | 42.3 | –
5 | CN1CCC(NC(=O)c2ccc(Nc3ncc(Br)c(NC4CCCC4)n3)cc2)CC1 | 0.9 | 3.6 | 2.4 | 0.5 | Ratio IC50 [2]: 35; inhibition [3]: Dose-dependent effect; Activity [10]: 50.5%; IC50 [5]: 430 nM; Activity [11]: 33.2%; Activity [12]: Dose-dependent effect; inhibition [13]: Active; Activity [14]: 43.5%; Activity [15]: 10.6%; inhibition [16]: inactive; inhibition [17]: Active; Activity [18]: 6%; inhibition [19]: Active; inhibition [8]: Dose-dependent effect; Activity [20]: 56.2%; inhibition [21]: Active; inhibition [22]: inactive; IC50 [9]: 12 nM
6 | CN1CCC(NC(=O)c2ccc(Nc3ncc(F)c(NC4CCCC4)n3)cc2)CC1 | 45.5 | 16 | 10 | 10.3 | –
7 | O=[N+]([O-])c1cnc(Nc2ccc(N3CCOCC3)cc2)nc1NC1CCCC1 | 36.4 | 20 | 21.9 | 63.7 | –
8 | CCCNc1nc(Nc2ccc(N3CCOCC3)cc2)ncc1F | 7.3 | 73.9 | 20 | 8.8 | –
9 | Fc1cnc(Nc2ccc(N3CCOCC3)cc2)nc1NC1CC1 | 6 | 40.3 | 33 | 8.7 | –
10 | CN1CCN(c2ccc(Nc3ncc(F)c(NC4CCCC4)n3)cc2)CC1 | 20 | 29 | 25 | 37.2 | –
11 | CN1CCC(NC(=O)c2ccc(Nc3ncc(Cl)c(NC4CCCC4)n3)cc2)CC1 | 1.5 | 4.6 | 2.2 | 1.8 | –
12 | COc1cc(C(=O)NC2CCN(C)CC2)ccc1Nc1ncc(Br)c(NC2CCCC2)n1 | 3.5 | 12 | 4.9 | 2.5 | –
13 | CN1CCN(c2ccc(Nc3ncc([N+](=O)[O-])c(NC4CCCC4)n3)cc2)CC1 | 3.8 | 53.7 | 5.2 | 4.6 | –
14 | CN1CCN(c2ccc(Nc3ncc(N)c(NC4CCCC4)n3)cc2)CC1 | 9.7 | 4.2 | 18.5 | 27 | –
15 | COc1cc(C(=O)NC2CCN(C)CC2)ccc1Nc1ncc(Cl)c(NC2CCCC2)n1 | 2.7 | 4.4 | 9.3 | 5.3 | –
16 | Fc1cnc(Nc2ccc(N3CCOCC3)cc2)nc1NC1CCCC1 | 31.4 | 24 | 36.5 | 17.3 | –
